M1 antag – human CHRM1 antagonism; CHO-K1 hM1, Fluo-8 calcium fluorescence, ACh EC80 antagonist; inhibition, % at 3 µM; 360,000 tested, 1.3% active; AID 588852;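 active = percent inhibition above its own plate's cutoff, namely the mean of that plate's compound wells plus 3 SD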;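 also: peak over basal fluorescence ratio during 140 s after agonist addition; 0% = ACh EC80 plus DMSO and 100% = DMSO alone without agonist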
M5 PAM – potentiates acetylcholine response at human M5 receptor; P08912; CHO-K1 hM5, Fluo-8 calcium, ACh EC20 PAM; 0% = ACh EC20, 100% = ACh EC100; activation, % at 3 µM; 360,000 tested, 0.3% active; AID 624038;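 active = activation above the run cutoff, the mean activation of all test compounds plus 3 SD, cut at about 18% in these data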
Target sequence (P08912 whole entry, looked up): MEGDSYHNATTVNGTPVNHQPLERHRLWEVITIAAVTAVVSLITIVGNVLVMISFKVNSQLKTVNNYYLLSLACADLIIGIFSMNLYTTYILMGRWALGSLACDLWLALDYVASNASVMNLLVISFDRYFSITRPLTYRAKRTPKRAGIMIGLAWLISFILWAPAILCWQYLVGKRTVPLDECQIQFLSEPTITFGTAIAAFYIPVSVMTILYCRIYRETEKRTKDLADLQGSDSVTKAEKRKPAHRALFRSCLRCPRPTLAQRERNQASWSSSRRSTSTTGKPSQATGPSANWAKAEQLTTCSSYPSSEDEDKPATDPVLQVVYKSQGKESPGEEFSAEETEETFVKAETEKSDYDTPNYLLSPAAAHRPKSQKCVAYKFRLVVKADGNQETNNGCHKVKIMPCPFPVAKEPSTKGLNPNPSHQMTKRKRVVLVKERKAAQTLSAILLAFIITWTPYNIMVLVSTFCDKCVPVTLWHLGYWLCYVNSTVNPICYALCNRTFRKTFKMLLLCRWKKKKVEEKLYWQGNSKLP
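System: CHO-K1 hM5 cells. Reagent: acetylcholine, EC20 level. Compound dosing: single dose, 3 µM nominal final test concentration. Timing: Post-acetylcholine fluorescence recording 140 s. Detection: Fluo-8 calcium fluorescence. Read-out: % activation, ACh-normalized. Benchmarks: ACh EC20 and EC100 wells. Repeats: singlicate, one well per test compound.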
CHRM1 agonist – human M1 muscarinic receptor agonism. P11229. CHO-K1 hM1, Fluo-8 calcium fluorescence, agonist mode; 0% DMSO, 100% acetylcholine EC100. activation, % at 3 µM. 360,000 tested, 0.33% active. AID 588814;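 active = activation above the run's mean compound activation plus 3 SD, cut at about 16% in these data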;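 also: peak over basal fluorescence ratio within a 140 s kinetic read after compound addition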
M5 antag – blocks acetylcholine activation of human M5 receptor; CHO-hM5 cells, Fluo-8 calcium fluorescence, ACh EC80; inhibition, % at 3 µM; 360,000 tested, 0.59% active; AID 624040;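 active = inhibition above a per-plate cutoff, the mean of that plate's test compounds plus 3 SD, cut at about 27% in these data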;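 also: 0% = acetylcholine EC80 with DMSO and 100% = DMSO without agonist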
M1 PAM – positive allosteric modulators of human M1 muscarinic receptor | AID 588819 | activation, % at 3 µM | 360,000 tested, 0.088% active | P11229 | CHO-K1 hM1, Fluo-8 calcium fluorescence, ACh EC20; 0% = ACh EC20, 100% = maximal ACh; in the data active = activation above about 19%, passing the limit was not always enough
M5 ag – CHRM5 agonism in calcium assay | P08912 | CHO-K1 hM5 cells, Fluo-8 calcium fluorescence; 0% DMSO wells, 100% maximal acetylcholine response | activation, % at 3 µM | 360,000 tested, 0.19% active | AID 624037;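 active = activation above the run's mean over test compounds plus 3 SD, cut at about 23% in these data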;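 also: signal is peak over basal fluorescence ratio across the kinetic read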
Active calls of the source: *. Compounds with a hit are over-represented: about 2.1% of the library has one in this group of screens.

SMILES | M1 antag | M5 PAM | CHRM1 agonist | M5 antag | M1 PAM | M5 ag
CC1CC(C)CN(S(=O)(=O)c2ccc(NC(=O)[C@@H]3CCCN3C(=O)c3cccs3)cc2)C1 (some centres not stated) | 30* | -22 | -7 | 3 | -22 | -8
CC(C)N1CN(c2ccccc2)C(=S)N(c2ccccc2)C1 | -28 | 2 | 0 | -1 | 15 | 8
CCN(CC)c1ccc2c(c1)OC(N)=C(C#N)C2c1cccnc1 (configuration not stated) | -4 | -13 | 22* | 13 | -11 | 10
CCOC(=O)Cc1csc(NC(=O)c2csc(C)c2)n1 | -5 | -12 | 0 | 8 | 3 | 1
CCN(CC)S(=O)(=O)c1ccc(NC(=O)C2c3ccccc3Oc3ccccc32)cc1 | 8 | 1 | 20* | 6 | 1 | 12
Cc1ccc(S(=O)(=O)CCC(=O)OCC(=O)N(C)CC(=O)Nc2ccc(F)cc2)cc1 | 20* | 2 | -3 | -3 | -11 | -1
CN1CCN(C(=O)CSc2nc(-c3ccncc3)ccc2C#N)CC1 | 26* | -2 | -4 | 6 | -10 | -2
O=C(CN1CCN(c2ccccn2)CC1)N1c2ccccc2Sc2ccc(C(F)(F)F)cc21 | 31* | -16 | -7 | 4 | -27 | -3
COC(=O)c1ccc(S(=O)(=O)N(C2CCCCC2)C2CCCCC2)n1C | -1 | -7 | -1 | 10 | 0 | 0
CC(CN1CCCCC1)OC(=O)c1ccccc1F (configuration not stated) | -12 | -4 | -8 | 6 | 5 | -9
CCC(C)NS(=O)(=O)c1ccc(S(=O)(=O)N2CCCC3(CCCCC3)C2)cc1 (configuration not stated) | 36* | -4 | -5 | 4 | -22 | -1
N#C/C(=C\Nc1ccc2cn[nH]c2c1)c1nc(-c2ccccc2)cs1 | -2 | -3 | -3 | 4 | 3 | 1
COc1ccc(NC(=O)c2ccc3c(c2)OCO3)cc1Cl | -20 | 29* | -5 | -3 | 7 | 1
CCC1C(=O)C(C)(C)C(=O)OC1c1ccc([N+](=O)[O-])cc1 (configuration not stated) | -15 | 4 | -9 | 3 | 4 | -4
CC(C)Cn1c(=O)c(C(=O)Nc2ccncc2)c(O)c2ccccc21 | 99* | -33 | -7 | 100* | -24 | -20
CN1C(=O)/C(=C/c2ccc(C(F)(F)F)cc2)Sc2ccc(C(=O)N3CCN(c4ccccn4)CC3)cc21 | 0 | -12 | -6 | 37* | -1 | -5
Cc1ccc(NC(=O)C2CCN(S(=O)(=O)c3cc([N+](=O)[O-])ccc3Cl)CC2)nc1 | 42* | -21 | -2 | 18 | -19 | 1
COc1cccc(C2SCC(=O)N2c2ccc(Cl)cc2)c1OC (configuration not stated) | 51* | -20 | -9 | 28* | -20 | -8
COc1ccc2c(c1)C(=O)N1[C@H]3c4cc(C)ccc4OC[C@@H]3[C@H](c3ccccc3)[C@]1(C)C(=O)N2 | 60* | -23 | -8 | 18 | -32 | -3
O=C1CC(c2cccs2)CC(O)=C1C=NCCN1CCNCC1 (configuration not stated) | 32* | -8 | 17* | 5 | -8 | -6
COC(=O)C1CCN(C(c2ccc(OC)c(OC)c2)c2sc3nc(C)nn3c2O)CC1 (configuration not stated) | 36* | -12 | 1 | 13 | -8 | 5
O=C(COC(=O)CSc1ccc2ccccc2c1)NCc1ccc2c(c1)OCO2 | 8 | -5 | -5 | 10 | -8 | -2
Cc1ccc(Sc2ccc(NC(=O)CCN3C(=O)NC4(CCCC4)C3=O)cc2)c(C)c1 | 35* | -6 | -5 | 13 | -14 | 0
COc1ccc(OCC(O)CNC(C)c2ccccc2)cc1 (configuration not stated) | 1 | -1 | -4 | 9 | 0 | -1
COc1ccc(-n2nnnc2C(c2ccccc2)N2CCN(C/C=C/c3ccccc3)CC2)cc1 (configuration not stated) | 68* | -22 | -9 | 72* | -26 | -8
SMILES | M1 antag | M5 PAM | CHRM1 agonist | M5 antag | M1 PAM | M5 ag
O=S(=O)(c1ccc2c(c1)OCCCO2)N1CCNCC1 | -8 | -6 | -5 | 5 | 9 | -4
CC(CNS(=O)(=O)c1ccc2c(c1)NC(=O)CCS2)c1ccccc1 (configuration not stated) | -5 | -5 | 0 | 4 | 2 | 1
C=C(C)CN(CC)C(=O)CC1C(=O)NCCN1CC(C)(C)C (configuration not stated) | -12 | 0 | -2 | 2 | 5 | -1
C/C(=N/NS(=O)(=O)c1ccc(C)cc1)[C@H]1C[C@@H]1c1ccccc1 | -1 | 2 | -3 | 7 | 5 | -6
O=[N+]([O-])c1ccc(-c2ccc(/C=N/Nc3nc(NCc4ccccc4)nc(N4CCOCC4)n3)o2)cc1 | 26* | -9 | 11 | 13 | -12 | 3
OCCN(CC#CC(O)(c1ccccc1)c1cccc(F)c1)CCO (configuration not stated) | -16 | 4 | -8 | -1 | 10 | -16
Cc1nnc(SCC(=O)c2c(N)n(C3CC3)c(=O)[nH]c2=O)n1-c1ccccc1 | -13 | -1 | -3 | 8 | 14 | 0
COc1cc2c(cc1OC)CN(CC(=O)Nc1ccc(S(=O)(=O)N3CCCC3)cc1)CC2 | 10 | 3 | -5 | -4 | -7 | -8
CC(C)(C)C(=O)Nc1ccc(S(=O)(=O)N2CCCC2)cc1 | -16 | 1 | -2 | -3 | 5 | 0
CC(C)(C)OC(=O)NCCCC[C@H](NC(=O)c1[nH]cnc1C(=O)N[C@@H](Cc1ccccc1)C(=O)OC(C)(C)C)C(=O)OC(C)(C)C | 17 | -12 | -6 | 1 | -6 | -2
O=C(c1ccc(Cl)c([N+](=O)[O-])c1)N(c1ccccn1)c1ccccn1 | 12 | 20* | -1 | 9 | -7 | 0
CC(C)[C@H](NC(=O)[C@@H]1Cc2ccccc2CN1)C(=O)Nc1ccc2c(c1)OCCO2 | 7 | 0 | -5 | 4 | -5 | -2
CNc1ccc2c3c(cccc13)C(=O)N(C)C2=O | 73* | -20 | 313* | 43* | -35 | 125*
CCC(c1nnnn1-c1ccc(OC)cc1)N1CCN(C/C=C/c2ccccc2)CC1 (configuration not stated) | 3 | -17 | -7 | 14 | -15 | -7
COc1cccc(/C=C/C(=O)OCC(=O)Nc2ccc3c(c2)OCO3)c1 | -19 | -7 | -3 | 4 | 12 | -3
CCOc1ccc(NC(=O)C[n+]2ccc(N(C)C)cc2)cc1 | 3 | 5 | -8 | 0 | -1 | -6
Cc1cc(NC(=O)CS(=O)c2cn(Cc3cccc(Cl)c3)c3ccccc23)no1 (configuration not stated) | -6 | -2 | 23* | 2 | 3 | 5
